Screening data deposited in PubChem BioAssay by The Scripps Research Institute Molecular Screening Center.
TAAR1 antagonist = human TAAR1 antagonism; Q96RJ0; CHO RD-HGA16 TAAR1, Fluo-8 calcium fluorescence, antagonist; inhibition, % at 3 µM; hit rate 1.5% among 360,000;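 active = inhibition above a per-plate cutoff, the mean inhibition of test compounds on that plate plus 3 SD, cut at about 49% in these data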;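 note: 0% = DMSO plus EC80 beta-PEA response and 100% = DMSO alone without agonist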
Target sequence (Q96RJ0 whole entry, looked up): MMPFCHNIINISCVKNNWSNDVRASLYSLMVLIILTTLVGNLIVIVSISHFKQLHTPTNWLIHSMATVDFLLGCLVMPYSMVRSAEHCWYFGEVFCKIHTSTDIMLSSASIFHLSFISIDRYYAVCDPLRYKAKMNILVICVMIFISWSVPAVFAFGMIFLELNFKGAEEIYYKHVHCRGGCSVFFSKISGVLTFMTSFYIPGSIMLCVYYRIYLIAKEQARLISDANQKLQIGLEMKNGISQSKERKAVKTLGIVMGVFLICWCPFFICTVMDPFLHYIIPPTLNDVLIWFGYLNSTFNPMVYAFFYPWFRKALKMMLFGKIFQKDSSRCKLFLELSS
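Material: CHO RD-HGA16 cells bearing hTAAR1; compound dosing: one-point dosing, 3 µM nominal final; schedule: dye loading 75 min at 37 °C, then 30 min room temperature; measured by: calcium fluorescence with Fluo-8; control set: vehicle and agonist controls; replication: n of 1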
OX1R antag-1 = antagonists of human orexin 1 receptor; O43613; CHO/OX1R cells, Fluo-8 calcium fluorescence, orexin A; inhibition, % at 5 µM; hit rate 0.43% among 330,000; AID 434989;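 active = inhibition above its plate's threshold, mean inhibition of all tested compounds on the plate plus 3 SD, cut at about 37% in these data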;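 note: 0% = orexin A challenge wells and 100% = SB-334867-A antagonist wells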
CHO parental Ca = counter-screen for OX1R antagonists: effect in parental CHO cells. hit rate 0.63% among 330,000. inhibition, % at 5.6 µM. AID 463079. parental CHO-K1, ATP-induced calcium, Fluo-8 fluorescence;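 active = inhibition above that plate's mean sample inhibition plus 3 SD, cut at about 26% in these data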;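 note: 0% = ATP-challenged DMSO wells and 100% = DMSO wells without ATP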
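Test system: parental CHO cells; detection: calcium-sensitive Fluo-8 fluorescence; evaluation: percent inhibition of calcium signal; also added: ATP as calcium-mobilizing challenge; repeats: one well per compound; control set: ATP-challenged DMSO wells low, unchallenged DMSO wells high; compound: single nominal dose of 5.6 µM per compound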
TAAR1 agonist = agonists of human TAAR1; Q96RJ0; CHO RD-HGA16 TAAR1, Fluo-8 calcium fluorescence; vehicle wells 0%, saturating PEA agonist 100%; activation, % at 3 µM; hit rate 0.99% among 360,000;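 active = activation above the mean activation of all test compounds in the run plus 3 SD, cut at about 38% in these data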
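Assay system: CHO-derived RD-HGA16 cells with stable Gα16 and human TAAR1; timing: 17-24 h seeding, 75 min 37 °C dye, 30 min RT; read-out: % activation from peak over basal fluorescence ratio, DMSO-to-PEA scaled; measured by: kinetic Fluo-8 calcium fluorescence; benchmarks: low control DMSO, high control PEA (EC100); doses: 3 µM single concentration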
GPR7 antag = blocks human GPR7 receptor signaling | hit rate 1.1% among 290,000 | AID 1861 | inhibition, % at 4.4 µM | GPR7-expressing cells, fluorescence antagonist assay; in the data active = inhibition above about 16%, passing the limit was not always enough;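 note: cells stimulated with the agonist NPW; 0% = agonist with vehicle and 100% = vehicle without agonist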
Target sequence (P48145 whole entry, looked up): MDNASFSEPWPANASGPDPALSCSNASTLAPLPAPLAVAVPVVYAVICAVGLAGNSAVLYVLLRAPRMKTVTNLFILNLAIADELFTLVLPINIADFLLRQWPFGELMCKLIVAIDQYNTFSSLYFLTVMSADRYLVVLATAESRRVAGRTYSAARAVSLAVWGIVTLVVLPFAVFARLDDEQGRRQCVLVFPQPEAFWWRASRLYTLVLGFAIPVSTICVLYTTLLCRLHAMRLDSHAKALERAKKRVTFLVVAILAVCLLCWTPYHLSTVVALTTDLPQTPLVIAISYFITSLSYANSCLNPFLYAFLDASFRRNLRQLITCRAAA
OX1R antag-2 = OX1R (human) antagonism. O43613. OX1R-expressing cells, FRET antagonist read-out. inhibition, % at 6.6 µM. hit rate 1.8% among 330,000. AID 485270; in the data active = inhibition mostly above about 38%, no sharp cut-off; inactive = mostly below about 40%;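 note: 0% = agonist challenge alone and 100% = reference antagonist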
OX1R HTRF conf = confirmation of human orexin 1 receptor antagonists, HTRF format. shares compounds with OX1R antag-2. OX1R-expressing cells, HTRF antagonist assay. inhibition, % at 6.6 µM. hit rate 49% among 1,800. AID 492964; in the data active = inhibition above about 55%;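 note: CHO cells expressing OX1R stimulated with orexin A at about EC80; 0% = agonist challenge alone and 100% = reference antagonist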
CHO-K1 HTRF = counter-screen: parental CHO-K1 HTRF response; AID 493232; shares compounds with OX1R antag-2; parental CHO-K1 cells, HTRF counterscreen; inhibition, % at 6.6 µM; hit rate 48% among 1,800; in the data active = inhibition above about 17%;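 note: 0% = agonist challenge with vehicle and 100% = vehicle alone without agonist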
The depositor's hits bear a star; x = not tested or not shown. In the library only some 4.6% were active in any assay of this set; here they are far more common.

SMILES	TAAR1 antagonist	OX1R antag-1	CHO parental Ca	TAAR1 agonist	GPR7 antag	OX1R antag-2	OX1R HTRF conf	CHO-K1 HTRF
CNc1ccccc1NC(=O)C1CCCN1C(=O)OCc1ccccc1 (stereo not given)	-14	-11	-23	0	9	5	x	x
CCOC(=O)Cc1csc(NC(=O)CSc2ncnc3c2cnn3-c2ccc(OC)cc2)n1	50*	29	13	18	-2	80*	27	4
CCCS(=O)(=O)N1CCCC(C(=O)NCCCN(Cc2ccccc2)C(C)C)C1 (stereo not given)	2	-26	-22	-4	-12	107*	10	2
O=C(N/N=C/c1ccc(Br)o1)c1cc([N+](=O)[O-])cc([N+](=O)[O-])c1	20	-7	-17	1	-6	81*	37	56*
O=C(COc1ccc2ccccc2c1)Nc1cccc2cccnc12	25	27	-23	13	7	81*	45	-1
O=C(N/N=C\c1c(F)c(F)c(F)c(F)c1F)c1ccc(-c2ccccc2)cc1	-3	-11	-7	2	-9	5	x	x
OCC[C@H]1C[C@H](O)[C@@H](O)[C@]2(OCc3ccccc32)O1	5	0	9	5	x	33	x	x
NC(=O)c1c(NC(=O)Cn2cc([N+](=O)[O-])cn2)sc2c1CCCC2	-8	-18	-2	7	-3	101*	18	7
CNS(=O)(=O)c1cc2c3c(cccc3c1)C(=O)NC2=O	-6	-2	-4	2	-6	130*	51	78*
COCCNC(=O)c1ccc2c(c1)S(=O)(=O)c1ccccc1C2=O	8	-5	0	9	x	86*	54	84*
CN(c1cccnc1)c1ccc(NC(=O)Cc2c[nH]c3ccccc23)cc1-c1ccc(F)c(F)c1	24	x	x	7	x	x	x	x
CCOC(=O)N/N=C(/C)c1ccc([N+](=O)[O-])o1	-6	8	-1	9	16	93*	52	77*
CC(Oc1ccccc1)c1ccn[nH]1 (stereo not given)	0	-16	-17	4	4	24	x	x
CCNC(=O)c1ccc2c(c1)S(=O)(=O)c1ccccc1C2=O	9	-16	-21	1	-14	189*	49	67*
CCOc1ccccc1NC(=O)C1CCCN(S(=O)(=O)c2ccc3c(c2)C(C)(C)C(=O)N3C)C1 (stereo not given)	-12	-27	-10	2	2	11	x	x
Cc1ccc(S(=O)(=O)/N=C2\C=C(NS(=O)(=O)c3ccccc3)C(=O)c3ccccc32)c(C)c1	0	x	x	3	x	x	x	x
O=C(NCC1CCN(C(=O)c2ccc([N+](=O)[O-])cc2)CC1)C(=O)Nc1ccccc1	6	-3	-8	2	-13	5	x	x
CCn1c(=O)c(C(C)=O)nc2ccccc21	-10	-9	-17	2	-7	100*	31	5
COCCCNC(=O)c1c(N)n(-c2ccc3c(c2)OCO3)c2nc3ccccc3nc12	35	-6	-15	21	-11	104*	29	1
COc1ccc(OC)c(C2=NOC(C(=O)NCc3cccs3)C2)c1 (stereo not given)	6	-6	-21	2	3	11	x	x
O=[N+]([O-])c1cccc(-c2nc(-c3ccncc3)no2)c1	-9	5	0	11	-9	113*	36	42*
Cc1occc1C(=O)NCCCCc1ccccc1	0	-17	-11	2	13	19	x	x
N#CC1(NC(=O)CSc2nnc(Nc3ccccc3F)s2)CCCC1	-5	1	-22	10	x	3	x	x
O=C1c2cccc3cccc(c23)C(=O)N1c1nccs1	1	-17	-1	5	-3	30	x	x
CC(C)Cn1[nH]c2c3c(ccc2c1=O)C(=O)c1ccccc1C3=O	x	-23	-25	x	-1	135*	37	33*
SMILES	TAAR1 antagonist	OX1R antag-1	CHO parental Ca	TAAR1 agonist	GPR7 antag	OX1R antag-2	OX1R HTRF conf	CHO-K1 HTRF
CCN1CCN(C(=O)c2cc(-c3ccco3)nc3ccccc23)CC1	8	-16	-18	5	x	5	x	x
CC(=O)Oc1ccc(-n2c(=O)c3ccccc3c3ccccc3c2=O)cc1	-14	0	-4	-1	2	2	x	x
Cc1cc(C(O)c2ncc(-c3cccc4ccccc34)[nH]2)ccc1F (stereo not given)	13	x	x	-1	x	x	x	x
COC(=O)c1ccc(NC(=O)COc2ccc3c(c2)OCO3)cc1	-7	-20	-10	-1	-6	14	x	x
Cc1cc(C)n(C(C)CC(=O)Nc2ccc3c(c2)OCCO3)n1 (stereo not given)	-11	-16	-5	0	7	-1	x	x
CC(C)(C)C1CCC(=NNc2ccc(S(N)(=O)=O)cc2[N+](=O)[O-])CC1 (stereo not given)	-6	-13	0	10	-6	33	x	x
COc1ccc(Nc2ccc(N3C(=O)CC(C)C3=O)cc2[N+](=O)[O-])cn1 (stereo not given)	-3	-13	12	5	0	78*	41	39*
O=C(Nc1cccc(-c2nc3ccccc3s2)c1)c1cccs1	0	7	-17	3	-10	81*	78*	6
CN(C(=O)CCCN1C(=O)c2ccccc2C1=O)C1CCCCC1	1	-9	-14	11	x	4	x	x
O=[N+]([O-])c1ccc(Cl)cc1Sc1nc2ccccc2o1	-13	-34	-19	-1	8	17	x	x
O=C(CSCc1c[nH]c(=O)[nH]c1=O)OCC(=O)c1ccc(Br)cc1	-4	-5	5	2	-8	15	x	x
O=C(O)CCC(C(=O)O)n1c(O)c(C2=c3ccccc3=NC2=O)sc1=S (stereo not given)	-2	0	0	19	-12	150*	68*	105*
Cc1nc2ccc(NC(=O)c3ccc(Cl)c(NC(=O)c4cccs4)c3)cc2s1	10	-16	-12	11	1	81*	38	8
Cc1cc(C)nc(Nc2n[nH]c(-c3cccc4ccccc34)n2)n1	16	22	-20	1	-9	80*	60*	5
COc1cccc(COC(=O)c2c(C)nn(-c3ccccc3)c2Cl)c1OC	13	-43	-18	-1	-6	25	x	x
Cc1ccc2ncc(NC(=O)c3ccc(F)cc3)c(=O)n2c1	-7	-19	-1	18	-2	91*	29	33*
CSc1nc2nc(-c3cccs3)cc(C(F)(F)F)c2c(=O)[nH]1	-2	-14	0	1	-12	7	x	x
